This is a sample that favours compounds with a hit; in the whole collection about 2.3% have one here.
DENV2 CPE rescue – protects cells from dengue virus 2 cytopathic effect. CPE inhibition, % at 9.99 µM. actives 1.7% (n = 350,000). DENV2-infected cells, cytopathic effect rescue, plate reader; in the data active = CPE inhibition above about 20%, passing the limit was not always enough; tested in BHK-21 cells;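 also: 0% = median of neutral control wells and 100% = median of positive control wells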
ERp5 inh – ERp5 (human) disulfide isomerase inhibition. Q15084. ERp5 insulin aggregation, absorbance 650 nm, 90 min. inhibition, % at 9.99 µM. actives 0.05% (n = 350,000). AID 651711;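 active = mean replicate inhibition above about 25%, with every replicate also reaching it, limit read from the data, passing the limit was not always enough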
Target sequence (Q15084 whole entry, looked up): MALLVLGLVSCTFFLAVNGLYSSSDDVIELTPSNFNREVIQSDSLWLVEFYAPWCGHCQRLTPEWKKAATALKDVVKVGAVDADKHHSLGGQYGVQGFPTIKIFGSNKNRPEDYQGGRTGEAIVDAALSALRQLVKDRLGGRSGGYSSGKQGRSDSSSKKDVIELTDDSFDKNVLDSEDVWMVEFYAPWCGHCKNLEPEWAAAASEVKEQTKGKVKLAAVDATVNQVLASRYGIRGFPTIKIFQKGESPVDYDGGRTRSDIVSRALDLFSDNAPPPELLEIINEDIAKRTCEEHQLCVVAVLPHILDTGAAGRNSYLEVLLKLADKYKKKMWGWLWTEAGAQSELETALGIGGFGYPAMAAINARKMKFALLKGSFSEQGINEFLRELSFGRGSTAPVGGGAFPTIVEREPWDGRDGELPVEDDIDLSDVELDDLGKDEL
PDI turbidity – inhibitors of human protein disulfide isomerase; P07237; PDI insulin aggregation turbidity, A650, 90 min; inhibition, % at 10 µM; actives 0.052% (n = 350,000);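 active = mean inhibition across replicates of 30% or more, whatever share of single replicates reach that level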
CFTR F508del cor – correctors of CFTR F508del function in bronchial epithelial cells. CFBE cells, YFP halide quenching; stimulated with forskolin plus potentiator P3; % fluorescence drop versus neutral controls. actives 0.36% (n = 350,000). activity (quench increase), % at 7.58 µM;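 active = mean added fluorescence quench of at least 8% versus neutral control, with both replicates also reaching 8%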;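 also: cells transiently co-express mutant CFTR-F508del with the halide-sensitive YFP; corrector assay measuring rescue of mutant channel to the surface after 24 h compound exposure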
Statin myotox sup – suppressors of simvastatin-induced myotoxicity in C2C12 myotubes; ATP luminescence, 48 h; scaled: DMSO 0, geranylgeraniol control 100; actives 0.78% (n = 330,000); rescue of ATP level, % at 7.49 µM;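 active = mean ATP rescue above about 67%, or every replicate alone reaching that limit, limit read from the data, passing the limit was not always enough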;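 also: myotubes were challenged with 10 µM simvastatin during compound exposure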
Cneo AK release – causes C. neoformans cell lysis. actives 0.2% (n = 360,000). lysis activity, % at 15 µM. adenylate kinase release luminescence, 4 h; normalised: neutral wells 0, clomiphene wells 100;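 active = mean lysis activity across replicates of at least 80%, whatever share of replicates individually reach that level; inactive = mean lysis activity below 80%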
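Material: C. neoformans cells; Schedule: 4 h static compound exposure, 37 °C, read 1 h post-reagent; Measured by: adenylate kinase release luminescence; Read-out: signal increase indicating cell lysis; Controls: Clomiphene as positive lysis control.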
An asterisk follows results filed as active.

What do the screens show for `O=C(C[C@@H]1C=C[C@H](NS(=O)(=O)c2ccccc2)[C@H](CO)O1)NCc1ccncn1`?
DENV2 CPE rescue: -2; ERp5 inh: 0; CFTR F508del cor: 1; Statin myotox sup: -2; Cneo AK release: -3

What do the screens show for `COCCNC(=O)C[C@@H]1C[C@@H]2c3cc(NS(C)(=O)=O)ccc3O[C@@H]2[C@@H](CO)O1`?
DENV2 CPE rescue: 2; ERp5 inh: 3; CFTR F508del cor: -4; Statin myotox sup: 7; Cneo AK release: 5

How did CCCc1nc2ccccc2c(C(=O)OCC(=O)NCc2ccc3c(c2)OCO3)c1CC do in these assays?
ERp5 inh: 7; PDI turbidity: 0; CFTR F508del cor: 9.0*

What do the screens show for `Cc1ccccc1-c1cnc2c(c1)C(=O)N([C@H](C)CO)C[C@H](C)[C@H](CN(C)C(=O)CN(C)C)O2`?
DENV2 CPE rescue: -2; ERp5 inh: 4; CFTR F508del cor: -1; Statin myotox sup: 8; Cneo AK release: -10

How did CCNC(=S)N/N=C/c1ccc(F)cc1 do in these assays?
DENV2 CPE rescue: -6; ERp5 inh: 3; CFTR F508del cor: 0

Results for C[C@H]1CCCCO[C@H](CN(C)C(=O)CCCN(C)C)[C@@H](C)CN([C@@H](C)CO)C(=O)c2cc(NS(=O)(=O)c3cccs3)ccc2O1 ?
DENV2 CPE rescue: 23*; ERp5 inh: -2; CFTR F508del cor: 2

Results for Cc1cccc(Nc2nc(N)nc(-c3oc4ccccc4c3C)n2)c1 ?
DENV2 CPE rescue: 11; ERp5 inh: 7; PDI turbidity: -3; CFTR F508del cor: 12*; Statin myotox sup: -10; Cneo AK release: -1

What do the screens show for `CO[C@@H]1CN(C)C(=O)c2ccc(NC(=O)Nc3cccc(F)c3)cc2OC[C@@H](C)NC[C@H]1C`?
DENV2 CPE rescue: 3; ERp5 inh: -3; CFTR F508del cor: -3; Statin myotox sup: -30; Cneo AK release: -1

What do the screens show for `C[C@@H]1CCCCO[C@@H](CN(C)C)[C@@H](C)CN([C@H](C)CO)C(=O)c2cc(NC(=O)Cc3ccccc3)ccc2O1`?
DENV2 CPE rescue: inconclusive; ERp5 inh: 1; CFTR F508del cor: 2; Statin myotox sup: -5; Cneo AK release: 45

What do the screens show for `CO[C@H]1CN(C)C(=O)c2cc(NC(=O)c3ccccc3F)ccc2OC[C@@H](C)N(C(C)=O)C[C@@H]1C`?
DENV2 CPE rescue: 70*; ERp5 inh: -2; CFTR F508del cor: 3; Statin myotox sup: 6; Cneo AK release: 51

How did COCCNC(=O)C1CC2Cn3c(nc4cc(C)c(C)cc43)C2N1C (stereo not drawn) do in these assays?
DENV2 CPE rescue: 29*; ERp5 inh: 5; PDI turbidity: 9; CFTR F508del cor: 0; Statin myotox sup: -7; Cneo AK release: 4

What do the screens show for `CO[C@@H]1CN(C)C(=O)c2cc(NC(=O)CC(F)(F)F)ccc2OC[C@H](C)N(C(=O)C2CC2)C[C@H]1C`?
DENV2 CPE rescue: 0; ERp5 inh: -1; CFTR F508del cor: -1

Results for CC(NC(=O)C1CC=CCC1C(=O)O)C1CC2CCC1C2 (stereo not drawn) ?
PDI turbidity: 8; Statin myotox sup: 98*; Cneo AK release: 2

What do the screens show for `O=C1CCC([N+](=O)[O-])C(c2cc(Br)ccc2F)N1` (stereo not drawn)?
DENV2 CPE rescue: 1; ERp5 inh: 20; PDI turbidity: 10; CFTR F508del cor: 1; Statin myotox sup: 1; Cneo AK release: 4

How did CCC(=O)N1[C@H](CO)[C@H](c2ccccc2)C12CN(C(=O)Nc1cccc(OC)c1)C2 do in these assays?
DENV2 CPE rescue: -10; ERp5 inh: 2; CFTR F508del cor: 3

Results for CO[C@H]1CN(C)C(=O)c2cc(NS(C)(=O)=O)ccc2OC[C@H](C)N(C(=O)CN(C)C)C[C@@H]1C ?
DENV2 CPE rescue: 64*; ERp5 inh: 6; CFTR F508del cor: -2; Statin myotox sup: -7; Cneo AK release: -4

What do the screens show for `COc1ccc(CCNS(=O)(=O)c2cccs2)cc1`?
PDI turbidity: -11; Statin myotox sup: 128*; Cneo AK release: -4

Compound activity (PubChem BioAssay)
